Published values from different studies.
Lines come from different studies, so protocols differ.
Target: Serine/threonine-protein kinase DCLK2 (DCLK2, Homo sapiens, UniProt Q8N568)
Residues used in one study (Q8N568 1-766): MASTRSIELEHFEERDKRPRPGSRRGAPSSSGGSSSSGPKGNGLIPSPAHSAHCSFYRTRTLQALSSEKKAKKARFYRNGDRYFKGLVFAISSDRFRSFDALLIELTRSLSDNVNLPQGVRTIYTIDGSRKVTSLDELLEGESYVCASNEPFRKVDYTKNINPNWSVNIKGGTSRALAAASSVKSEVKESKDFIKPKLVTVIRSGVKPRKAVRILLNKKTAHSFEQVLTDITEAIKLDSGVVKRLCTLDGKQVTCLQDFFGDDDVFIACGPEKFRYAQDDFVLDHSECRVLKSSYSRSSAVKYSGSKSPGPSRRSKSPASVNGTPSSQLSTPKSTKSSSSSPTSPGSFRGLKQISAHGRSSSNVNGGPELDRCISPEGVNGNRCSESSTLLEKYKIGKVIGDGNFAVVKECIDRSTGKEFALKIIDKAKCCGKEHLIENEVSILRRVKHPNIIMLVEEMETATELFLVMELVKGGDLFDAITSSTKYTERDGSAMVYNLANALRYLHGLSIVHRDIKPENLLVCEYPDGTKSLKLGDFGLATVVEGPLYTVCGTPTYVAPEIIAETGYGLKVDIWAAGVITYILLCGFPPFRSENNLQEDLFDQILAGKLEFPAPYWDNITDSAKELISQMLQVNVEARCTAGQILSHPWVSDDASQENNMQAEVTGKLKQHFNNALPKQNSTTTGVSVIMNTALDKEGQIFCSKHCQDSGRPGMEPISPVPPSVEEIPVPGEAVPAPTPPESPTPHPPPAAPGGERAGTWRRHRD

| SMILES | assay | setting | remaining binding [%] |
| --- | --- | --- | --- |
| CN(c1nccc(-c2cnn3ncccc23)n1)C1CC1 | binding | 1 µM | 100 |
| Cc1cc(-n2nc(Cc3cc(F)cc(C(F)(F)F)c3)nc2C)ccc1C(N)=O | cell-free assay, competition with immobilised ligand | 1 µM | 100 |
| c1cncc(-c2cccc(Nc3nccc(NC4CCCCC4)n3)c2)c1 | binding, competition with immobilised ligand | 10 µM | 100 |
| C[C@@H](c1ccc(-n2cnc3c(N)ncnc32)cc1)N1CCc2nn(C)c(Cc3ccccc3)c2C1=O | binding, competition with immobilised ligand | 0.1 µM | 100 |
| CCN1CCN(Cc2ccc(C(=O)Nc3ccc(C)c(Oc4ccc5c(c4)CC(=O)N5)c3)cc2C(F)(F)F)CC1 | binding, competition with immobilised ligand | 1 µM | 92 |
| CNCc1ccccc1-c1csc([C@H](C)Nc2nc(C)nc3cc(OC)c(OC)cc23)c1 | cell-free assay, competition with immobilised ligand | 1 µM | 100 |
| Cc1cnc(Nc2ccc(C(=O)N3CCC(N4CCCC4)CC3)cc2)nc1-c1cc2ccccc2s1 | binding, competition with immobilised ligand | 1 µM | 100 |
| NS(=O)(=O)c1cc(NC(=O)Cc2ccccc2)ccc1Oc1cccc(Cl)c1 | cell-free assay, competition with immobilised ligand | 1 µM | 99 |
| COc1cnc(Nc2cccc(S(N)(=O)=O)c2)nc1N1CCN(c2ccccc2)CC1 | binding, competition with immobilised ligand | 1 µM | 92 |
| Cc1cnn2ncc(-c3ccnc(N(C)C)n3)c2c1 | binding | 1 µM | 100 |
| O=C(NCCCN1CCOCC1)c1ccc(Nc2ncc(Cl)c(-c3ccc(Cl)s3)n2)cc1 | binding, competition with immobilised ligand | 1 µM | 78 |
| COc1ncc2cc3ccccc3nc2c1C#N | cell-free assay, competition with immobilised ligand | 5 µM | 94 |
| CCOC(=O)c1cc2cc(-c3cc(C(=O)NCc4ccc(C(=O)O)cc4)nn3C)ccc2[nH]1 | cell-free assay, competition with immobilised ligand | 0.1 µM | 100 |
| CN(CCCC(F)(F)F)c1nccc(-c2cnn3ncccc23)n1 | binding | 1 µM | 88 |
| O=C(c1ccc(Nc2ncc(Cl)c(-c3ccc(Cl)s3)n2)cc1)N1CCC(N2CCCC2)CC1 | binding, competition with immobilised ligand | 1 µM | 90 |
| O=C1NC(c2ccccn2)Sc2ccccc21 (stereo not shown) | cell-free assay, competition with immobilised ligand | 1 µM | 92 |
| c1cnn2ncc(-c3ccnc(N4CCC45COC5)n3)c2c1 | binding | 1 µM | 78 |
| NS(=O)(=O)c1cc(NC(=O)C2(c3ccccc3Cl)CC2)ccc1Oc1cccc(Cl)c1 | cell-free assay, competition with immobilised ligand | 1 µM | 74 |
| O=C(NCC1CCOCC1)c1n[nH]cc1NC(=O)c1c(F)cccc1F | binding, competition with immobilised ligand | 1 µM | 100 |
